Screening results from PubChem BioAssay.
Most compounds without a hit are left out; they make up all but 2.1% or so of the library.
FN deposit inh – fibronectin deposition inhibition. AH1F fibroblasts, Alexa488-fibronectin deposition fluorescence, overnight. inhibition, % at 12.6 µM. 0.086% of 350,000 active. AID 743247;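 active means mean inhibition across replicates of 30% or more, regardless of how many single replicates reach that level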
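Assay system: AH1F fibroblasts / Quantity: 10000 cells per well / Medium: DMEM plus 2% serum, read in PBS / Reagent: labelled fibronectin 24 nM / Dosing: single dose, pinned / Times: 1 h cell attachment, overnight exposure to compound and label / Signal: fluorescence, ex 485 nm, em 525 nm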
aSyn 5UTR inh – MLPCN primary screen, SNCA 5' untranslated region | alpha-synuclein 5'UTR reporter, inhibitor activity | inhibition, % (tested at 7.5 µM) | 0.82% of 300,000 active | AID 1813; in the data active means inhibition above about 60%;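 further: H4 neuroglioblastoma cells stably carrying SNCA 5'UTR luciferase fusion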
EBV LMP1 NFkB – Epstein-Barr LMP1 NF-kappaB reporter inhibition. AID 504558. inhibition, % at 12.5 µM. LMP1-induced NF-kappaB luciferase reporter cells, luminescence. 0.69% of 350,000 active; in the data active means inhibition above about 41%
PAX8 reporter – PAX8 transcriptional activity inhibition | RMG-I TPO-luciferase reporter, SteadyGlo, 24 h | inhibition, % at 12.6 µM | 1.2% of 360,000 active | AID 652154;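 active means mean replicate inhibition at least 60% with every replicate also reaching 60%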;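 further: luciferase light reporting Pax8 driven TPO promoter activity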
Shn3 3UTR inh – Schnurri-3 reporter inhibition in Clone20 osteoblasts; Clone20 osteoblast Shn3 3'UTR firefly luciferase, 24 h; inhibition, % at 12.5 µM; 0.52% of 360,000 active; AID 588674;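 active means mean inhibition of at least 75% with every replicate also reaching 75%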
EWS-Fli block – blocks EWS/Fli oncoprotein-driven transcription. 0.67% of 350,000 active. inhibition, % at 12.6 µM. A673 NR0B1-luciferase reporter, viability-normalised;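 active means mean inhibition of at least 50% after viability correction, with every replicate also passing that limit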;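 further: firefly luciferase signal divided by Alamar Blue viability fluorescence both relative to DMSO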
Hits are given with their value.

Screening C[C@@H]1CCCCO[C@@H](CN(C)S(=O)(=O)c2ccc(Cl)cc2)[C@@H](C)CN([C@H](C)CO)C(=O)c2cc(NC(=O)Nc3ccc(C(F)(F)F)cc3)ccc2O1 returned PAX8 reporter inactive and EWS-Fli block inactive.
For O=C(NCc1ccccc1)[C@H]1[C@H](CO)[C@H]2Cn3c(cccc3=O)[C@@H]1N2C(=O)CC1CC1 the results were PAX8 reporter inactive and EWS-Fli block inactive.
O=C(Nc1ccc(-c2nc3ncccc3o2)cc1)c1ccc([N+](=O)[O-])o1 was read as FN deposit inh inactive, aSyn 5UTR inh 100, EBV LMP1 NFkB inactive, PAX8 reporter inactive, Shn3 3UTR inh 97 and EWS-Fli block inactive.
CN1CCN(C(=O)C[C@H]2C=C[C@H](NC(=O)c3ccc4c(c3)OCO4)[C@H](CO)O2)CC1 was read as FN deposit inh inactive, PAX8 reporter inactive and EWS-Fli block inactive.
For COc1ccc2c3c([nH]c2c1)[C@@H](CO)N(Cc1ccccc1F)CC31CN(C(=O)C2CCCC2)C1 the results were PAX8 reporter inactive and EWS-Fli block inactive.
Screening CCCCN(C)c1c(C)nc2ccc(C(=O)N(CC)CCN(C)C)cn12 returned FN deposit inh inactive, PAX8 reporter 82.2, Shn3 3UTR inh inactive and EWS-Fli block inactive.
`Oc1ccccc1-c1nnc(SCCN2CCOCC2)n1Cc1ccccc1` gave FN deposit inh inactive, aSyn 5UTR inh 81, EBV LMP1 NFkB inactive, PAX8 reporter inactive and Shn3 3UTR inh inactive.
`C[C@@H]1CCCCO[C@@H](CN(C)CC2CCCCC2)[C@H](C)CN([C@@H](C)CO)C(=O)c2cc(NC(=O)c3ccncc3)ccc2O1` gave PAX8 reporter inactive.
Screening CC(=O)Nc1ccc(Nc2nc(-c3sc(C)nc3C)cs2)cc1 returned FN deposit inh inactive, aSyn 5UTR inh inactive, EBV LMP1 NFkB inactive, PAX8 reporter inactive, Shn3 3UTR inh inactive and EWS-Fli block inactive.
C[C@@H]1CN([C@H](C)CO)S(=O)(=O)c2ccc(C#C[C@@H](C)O)cc2O[C@H]1CN(C)Cc1ccc(-c2ccccc2)cc1 was read as PAX8 reporter inconclusive and EWS-Fli block inactive.
For O=C(O)c1ccc(COc2ccc(CO)cc2Cl)cc1 the results were FN deposit inh inactive, aSyn 5UTR inh inactive, EBV LMP1 NFkB inactive and Shn3 3UTR inh inactive.
Screening O=C(Nc1ccc(F)cc1F)c1cccc(C(=O)Nc2ccc(F)cc2F)n1 returned aSyn 5UTR inh 86.7, EBV LMP1 NFkB inactive, PAX8 reporter inactive, Shn3 3UTR inh inactive and EWS-Fli block inactive.
For O=C(CCl)N1c2ccccc2CCc2ccccc21 the results were FN deposit inh inactive, aSyn 5UTR inh inactive, EBV LMP1 NFkB inactive, PAX8 reporter inactive, Shn3 3UTR inh inactive and EWS-Fli block 83.9.
Screening CCN(CC)c1ccc(/C=N/n2c(-c3ccccc3Br)n[nH]c2=S)cc1 returned FN deposit inh inactive, aSyn 5UTR inh 77.5, EBV LMP1 NFkB inactive, PAX8 reporter inactive, Shn3 3UTR inh inactive and EWS-Fli block inactive.
`Cc1ccc2nc(NC(=O)c3ccco3)sc2c1` gave aSyn 5UTR inh 85.2, EBV LMP1 NFkB 52.7 and Shn3 3UTR inh inactive.
`COc1ccc(C)c2sc(N(CCCN(C)C)C(=O)c3ccc(S(=O)(=O)N4CCc5ccccc5C4)cc3)nc12` gave FN deposit inh inactive, aSyn 5UTR inh 91, EBV LMP1 NFkB inactive, PAX8 reporter inconclusive, Shn3 3UTR inh 92 and EWS-Fli block 58.
CC(C)c1cn(CC[C@@H]2CC[C@H](NC(=O)C3CCC3)[C@H](CO)O2)nn1 was read as PAX8 reporter inactive and EWS-Fli block inactive.
`Oc1ccccc1C1=Nc2ncnn2C(c2ccc(F)cc2)C1` (stereo unspecified) gave aSyn 5UTR inh inactive, EBV LMP1 NFkB 61.8 and Shn3 3UTR inh inactive.
`C[C@H](CO)N1C[C@H](C)[C@@H](CN(C)C(=O)C2CCC2)Oc2cc(-c3ccccc3)ccc2S1(=O)=O` gave EWS-Fli block inactive.
For COc1ccc(C(=O)O/N=C(\N)c2ccccn2)cc1 the results were FN deposit inh inactive, aSyn 5UTR inh inconclusive, EBV LMP1 NFkB 81.1, PAX8 reporter 120.9, Shn3 3UTR inh inactive and EWS-Fli block inactive.
